Experimental findings from ChEMBL document CHEMBL4270600, “Pyrazinyl ureas revisited: 1-(3-(Benzyloxy)pyrazin-2-yl)-3-(3,4-dichlorophenyl)urea, a new blocker of Aβ-induced mPTP opening for Alzheimer's disease” (Eur J Med Chem, 2018) are described below.

pIC50: −log10 of the molar value.

Data set [1] relates to HT-22. Put plainly: Neuroprotection against amyloid beta (1 to 42)-induced deterioration of mitochondrial ATP production in mouse HT22 cells assessed as ATP recovery at 5 uM preincubated for 10 mins followed by amyloid beta (1 to 42) addition and measured after 7 hrs by luciferase reporter gene assay relative to control. It counts as functional. Put shortly: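 HT-22 cells were seeded at 10,000/well the day before. Test agent was added as a 10 μM solution (25 μL) for 10 min at 37 °C, then 25 μL of 10 μM Aβ1–42 solution, followed by 7 h at 37 °C. Lysates (1% Triton X-100/TBST) were equalized by BCA protein and assayed for ATP with a luciferase kit. Vehicle control was subtracted, and percent recovery was calculated against Aβ-treated vehicle control, from duplicate averages.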
(Reporter assays use an easily measured gene product as a stand-in for the process of interest.)

In data set [2] the target is Peptidyl-prolyl cis-trans isomerase F, mitochondrial (Mus musculus) (UniProt Q99KR7). Put plainly: Blockade of amyloid beta (1 to 42)-induced cypD-mediated mPTP opening in mouse HT22 cells assessed as green to red fluorescence ratio at 5 uM preincubated for 10 mins followed by amyloid beta (1 to 42) addition measured at 1 hr time interval for 3 hrs by JC-1 staining based fluorescence assay (reference value: 100%). It counts as cell-based. Summed up:
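HT-22 mouse hippocampal cells were grown in DMEM with 10% FBS and seeded at 30,000/well the day before. They were loaded with 7.5 μM JC-1 (final) in phenol red-free Opti-MEM for 1 h 15 min at 37 °C, then PBS-washed. Test agent at 5 μM in Opti-MEM was added for 10 min at 37 °C, then 5 μM Aβ1–42 solution. Red (ex 530/em 580) and green (ex 485/em 530) fluorescence was read hourly for 3 h. The green/red ratio was expressed as percent change normalized to vehicle control (100%), from duplicate averages.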

Data set [3] concerns HT-22. Put plainly: Induction of mitochondrial energy production impairment in mouse HT22 cells assessed as ATP production at 5 uM after 7 hrs by luciferase reporter gene assay relative to control. The following applies: ht-22, 7 h. The class given is cell-based. Put shortly:
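HT-22 cells were seeded at 10,000/well the day before. Test agent was added as a 10 μM solution (25 μL) without Aβ and incubated 7 h at 37 °C. Cells were PBS-washed and lysed in 1% Triton X-100/TBST, and protein was measured by BCA. Equal lysate amounts were assayed for ATP by luciferase kit. Levels were expressed relative to vehicle control, from duplicate averages.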

For data set [4], the target named is Voltage-gated inwardly rectifying potassium channel KCNH2 (Homo sapiens, UniProt Q12809). Put plainly: Displacement of [3H]-astemizole from human ERG expressed in HEK293 cell membranes after 1 hr by microbeta counting method. Put shortly: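 Radioligand binding used 2.5 µg HEK-293 membranes expressing human ERG in 50 mM Hepes pH 7.4, 60 mM KCl, 0.1% BSA, with 4 nM [³H]astemizole. Incubation was 1 h at room temperature, followed by filtration through PEI-presoaked filtermat and scintillation counting. Non-specific binding was defined with 0.1 µM astemizole. Each competitor was tested at 5–6 concentrations in duplicate tubes, with isotherms from two assays.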
Chain of Voltage-gated inwardly rectifying potassium channel KCNH2 (Q12809 whole entry): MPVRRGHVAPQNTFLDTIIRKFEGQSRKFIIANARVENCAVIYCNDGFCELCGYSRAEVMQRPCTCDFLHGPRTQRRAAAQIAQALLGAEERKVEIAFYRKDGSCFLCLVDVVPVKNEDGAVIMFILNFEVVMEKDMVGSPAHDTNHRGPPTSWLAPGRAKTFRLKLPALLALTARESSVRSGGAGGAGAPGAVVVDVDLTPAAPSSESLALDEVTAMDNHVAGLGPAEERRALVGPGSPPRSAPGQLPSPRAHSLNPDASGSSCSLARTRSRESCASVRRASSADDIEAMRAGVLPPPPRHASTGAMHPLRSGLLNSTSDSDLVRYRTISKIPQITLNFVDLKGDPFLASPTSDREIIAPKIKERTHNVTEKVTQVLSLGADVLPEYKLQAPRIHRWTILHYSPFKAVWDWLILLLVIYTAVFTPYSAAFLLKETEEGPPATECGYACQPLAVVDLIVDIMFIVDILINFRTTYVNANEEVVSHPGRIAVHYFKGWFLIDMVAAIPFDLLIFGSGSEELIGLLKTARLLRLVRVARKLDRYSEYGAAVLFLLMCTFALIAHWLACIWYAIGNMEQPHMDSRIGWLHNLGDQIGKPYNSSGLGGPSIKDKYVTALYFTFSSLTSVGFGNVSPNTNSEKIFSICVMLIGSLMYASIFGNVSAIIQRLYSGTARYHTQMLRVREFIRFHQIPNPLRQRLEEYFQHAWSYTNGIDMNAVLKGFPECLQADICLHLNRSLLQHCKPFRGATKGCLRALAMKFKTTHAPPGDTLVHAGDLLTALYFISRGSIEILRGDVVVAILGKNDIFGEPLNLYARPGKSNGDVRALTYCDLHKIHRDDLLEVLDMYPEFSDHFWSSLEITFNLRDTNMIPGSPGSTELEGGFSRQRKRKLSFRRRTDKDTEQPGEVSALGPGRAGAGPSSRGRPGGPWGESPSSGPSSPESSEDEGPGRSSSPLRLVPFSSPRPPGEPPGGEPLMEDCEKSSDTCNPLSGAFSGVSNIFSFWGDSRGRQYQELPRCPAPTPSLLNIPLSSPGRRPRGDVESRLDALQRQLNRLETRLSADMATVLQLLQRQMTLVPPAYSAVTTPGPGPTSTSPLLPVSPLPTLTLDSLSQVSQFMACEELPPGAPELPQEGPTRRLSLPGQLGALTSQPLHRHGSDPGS

Data set [5] in a line: Cytotoxicity against mouse HT22 cells assessed as cell viability at 5 uM after 24 hrs by MTT assay relative to control. It counts as cell-based, HT-22. Conditions: read-out: Activity. Summed up: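 HT-22 cells were seeded at 5000/well and treated with 5 μM test agent for 24 h at 37 °C. MTT was added for 2 h at 37 °C. Formazan was dissolved in 10% Triton X-100 in isopropanol with 0.1 M HCl for 1 h at room temperature. Absorbance was read at 570 nm, vehicle control subtracted, and viability expressed as percent of control, from duplicate averages.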
Background: Tetrazolium assays rely on reduction of a dye to a coloured formazan, in cell work by metabolically active cells.

Broadly, the pIC50 is −log10 of the IC50, conventionally taken in molar units.

Chain of Peptidyl-prolyl cis-trans isomerase F, mitochondrial (Mus musculus) (Q99KR7 whole entry): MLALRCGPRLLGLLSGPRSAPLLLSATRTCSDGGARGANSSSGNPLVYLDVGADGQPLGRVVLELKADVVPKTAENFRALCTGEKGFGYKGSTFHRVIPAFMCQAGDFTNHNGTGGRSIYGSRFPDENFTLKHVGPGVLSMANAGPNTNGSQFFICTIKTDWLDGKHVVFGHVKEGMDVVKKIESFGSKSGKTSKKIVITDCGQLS

As to `CN1CCN(CCNC(=O)Nc2nccnc2OCc2cccc(Cl)c2)CC1`, the Activity in data set [1] turned out to be 17.7%; in data set [3] it was 96.1%. In addition, in data set [2], the Ratio came out at 34%.

Turning to `O=C(Nc1cccc(Cl)c1)Nc1nccnc1OCc1ccccc1Cl`, the Ratio in data set [2] stood at 55%.

For `CCNC(=O)Nc1nccnc1OCc1cccc(Cl)c1`, in data set [2], the Ratio was determined as 60%.

`O=C(Nc1ccc(Cl)c(Cl)c1)Nc1nccnc1OCc1ccccc1`: the pIC50 in data set [4] was 4.95. For the same compound, the Activity in data set [1] was found to be 71.2%; in data set [3] it was 148.6%. The Ratio in data set [2] came out at 29%. Also, the viability at 24 h, 5 µM in data set [5] turned out to be 139%.

For `O=C(NCCCl)Nc1nccnc1OCc1ccccc1`, in data set [2], the Ratio was 53%.

Take `O=C(Nc1ccccc1)Nc1nccnc1OCc1ccccc1Cl`: the Ratio in data set [2] amounted to 39%. Moreover, the Activity in data set [3] came out at 66.9%.

On to `CC(C)(C)NC(=O)Nc1nccnc1OCc1ccccc1`, for which, in data set [2], the Ratio was 51%.

Regarding `O=C(Nc1cccc(F)c1)Nc1nccnc1OCc1cccc(Cl)c1`, the Ratio in data set [2] worked out at 50%.

For `CC(C)(C)NC(=O)Nc1nccnc1OCc1cccc(F)c1`, the Ratio in data set [2] came to 55%.

In the case of `CC(C)(C)NC(=O)Nc1nccnc1OCc1ccccc1Cl`, the Ratio in data set [2] is 28%. The Activity in data set [3] stood at 55.3%.

On to `O=C(NCCCl)Nc1nccnc1OCc1cccc(Cl)c1`, for which the Ratio in data set [2] was 73%.

For the compound `CC(C)(C)CC(C)(C)NC(=O)Nc1nccnc1OCc1ccc(Cl)cc1`, the figures for the Activity in data set [1] and in data set [3] were -1.7% and 85.7%, respectively. Besides, the Ratio in data set [2] was determined as 35%.

With `CN1CCN(CCNC(=O)Nc2nccnc2OCc2ccccc2Cl)CC1`, the Ratio in data set [2] was determined as 34%.

`O=C(Nc1cccc(Cl)c1)Nc1nccnc1OCc1cccc(Cl)c1`: the Activity in data set [1] was -3.5%; in data set [3], 85.4%. In addition, in data set [2], the Ratio was found to be 29%.

On to `O=C(Nc1nccnc1OCc1ccc(Cl)cc1)Nc1cccc2ccccc12`, for which the Ratio in data set [2] amounted to 60%.

Consider `CC(C)(C)CC(C)(C)NC(=O)Nc1nccnc1OCc1cccc(F)c1`, for which the Activity in data set [1] was 32.9%; in data set [3] it was 98.9%. In data set [2], the Ratio worked out at 29%.

Turning to `O=C(NCc1ccccc1)Nc1nccnc1OCc1ccccc1Cl`, the Activity in data set [1] was 71.3%; in data set [3], 96.9%. Moreover, the Ratio in data set [2] amounted to 33%. The viability at 24 h, 5 µM in data set [5] was 84.8%.

On to `O=C(Nc1nccnc1OCc1ccccc1)NC1CCCCCC1`, for which the Activity in data set [1] is on record as 45.7%; in data set [3] it was 103.4%. Moreover, the Ratio in data set [2] is 33%. For the same compound, the viability at 24 h, 5 µM in data set [5] is 59%.

As for `CC(C)(C)CC(C)(C)NC(=O)Nc1nccnc1OCc1ccccc1`, the Activity is -59% in data set [1] and 86% in data set [3]. Further, in data set [2], the Ratio is 25%.

On to `O=C(Nc1ccccc1)Nc1nccnc1OCc1cccc(F)c1`, for which the Ratio in data set [2] is 30%.

For the compound `CC(C)(C)CC(C)(C)NC(=O)Nc1nccnc1OCc1ccc(F)cc1`, in data set [2], the Ratio came out at 17%.

`NC(=O)CN1CCCC1=O` [PIRACETAM]: the Activity in data set [1] is on record as 127%; in data set [3], 88%.

With `O=C(NCCCl)Nc1nccnc1OCc1ccccc1Cl`, in data set [2], the Ratio turned out to be 72%.

As to `CC(C)(C)CC(C)(C)NC(=O)Nc1nccnc1OCc1ccccc1Cl`, the Ratio in data set [2] is 59%.

Turning to `O=C(NCCN1CCNCC1)Nc1nccnc1OCc1ccccc1Cl`, in data set [2], the Ratio turned out to be 37%. For the same compound, in data set [3], the Activity is 70%.

Regarding `O=C(Nc1ccccc1)Nc1nccnc1OCc1cccc(Cl)c1`, in data set [2], the Ratio worked out at 59%.

As for `O=C(Nc1cccc(Cl)c1)Nc1nccnc1OCc1cccc(F)c1`, the Ratio in data set [2] is 39%.

With `O=C(Nc1ccccc1)Nc1nccnc1OCc1ccccc1`, in data set [2], the Ratio was 44%.

Consider `CN1CCN(CCNC(=O)Nc2nccnc2OCc2ccccc2)CC1`, for which the Activity in data set [1] was 0.7%; in data set [3] it was 97.2%. Also, the Ratio in data set [2] was 43%.
